Results from ChEMBL document CHEMBL1153974, “Piperidinyl-2-phenethylamino inhibitors of DPP-IV for the treatment of type 2 diabetes” (Bioorg Med Chem Lett, 2009).

Experiments:
[1] = target: Voltage-gated inwardly rectifying potassium channel KCNH2 (Homo sapiens, UniProt Q12809); assay: Inhibition of human ERG by patch-clamp assay
[2] = system: Rattus norvegicus; assay: Inhibition of DPP4 in rat plasma at 5 mg/kg, po assessed as time required to inhibit 50% by PK/PD analysis; format: functional
[3] = target: Dipeptidyl peptidase 2 (Homo sapiens, UniProt Q9UHL4); assay: Inhibition of human DPP2
[4] = Volume of distribution at steady state in dog at 1 mg/kg, iv; format: ADME, organism-based, Canis lupus familiaris; parameters: dose 1 mg/kg, route intravenous; details: in vivo, read-out: Vdss
[5] = Half life dog at 1 mg/kg, iv; format: ADME, organism-based, Canis lupus familiaris; parameters: dose 1 mg/kg, route intravenous; details: in vivo
[6] = Bioavailability in dog at 1 mg/kg, iv and 1 mg/kg, po; format: ADME, organism-based, Canis lupus familiaris; details: in vivo
[7] = Half life in human at 15 mg; format: ADME, organism-based; details: in vivo
How it was run: (§1)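 Human values projected from rat and dog ADME data by modeling; predicted plasma concentration–time profiles generated at varying doses.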

[8] = Half life in rat at 1 mg/kg, iv; format: ADME, organism-based; parameters: dose 1 mg/kg, route intravenous; details: in vivo
[9] = Volume of distribution at steady state in rat at 1 mg/kg, iv; format: ADME, organism-based; parameters: dose 1 mg/kg, route intravenous; details: in vivo, read-out: Vdss
[10] = Clearance in dog plasma at 1 mg/kg, iv and 1 mg/kg, po; format: ADME, organism-based, Canis lupus familiaris
[11] = Clearance in rat plasma at 1 mg/kg, iv and 5 mg/kg, po; format: ADME, organism-based
[12] = Volume of distribution at steady state in human at 15 mg; format: ADME, organism-based; details: in vivo, read-out: Vdss; how it was run: as §1
[13] = Bioavailability in rat at 1 mg/kg, iv and 5 mg/kg, po; format: ADME, organism-based; details: in vivo
[14] = Bioavailability in human at 15 mg; format: ADME, organism-based; details: in vivo; how it was run: as §1
[15] = Clearance in human plasma at 15 mg; format: ADME, organism-based; how it was run: as §1
[16] = target: Dipeptidyl peptidase 4 (Homo sapiens, UniProt P27487); assay: Inhibition of human DPP4
Sequence of Dipeptidyl peptidase 4 (P27487 whole entry): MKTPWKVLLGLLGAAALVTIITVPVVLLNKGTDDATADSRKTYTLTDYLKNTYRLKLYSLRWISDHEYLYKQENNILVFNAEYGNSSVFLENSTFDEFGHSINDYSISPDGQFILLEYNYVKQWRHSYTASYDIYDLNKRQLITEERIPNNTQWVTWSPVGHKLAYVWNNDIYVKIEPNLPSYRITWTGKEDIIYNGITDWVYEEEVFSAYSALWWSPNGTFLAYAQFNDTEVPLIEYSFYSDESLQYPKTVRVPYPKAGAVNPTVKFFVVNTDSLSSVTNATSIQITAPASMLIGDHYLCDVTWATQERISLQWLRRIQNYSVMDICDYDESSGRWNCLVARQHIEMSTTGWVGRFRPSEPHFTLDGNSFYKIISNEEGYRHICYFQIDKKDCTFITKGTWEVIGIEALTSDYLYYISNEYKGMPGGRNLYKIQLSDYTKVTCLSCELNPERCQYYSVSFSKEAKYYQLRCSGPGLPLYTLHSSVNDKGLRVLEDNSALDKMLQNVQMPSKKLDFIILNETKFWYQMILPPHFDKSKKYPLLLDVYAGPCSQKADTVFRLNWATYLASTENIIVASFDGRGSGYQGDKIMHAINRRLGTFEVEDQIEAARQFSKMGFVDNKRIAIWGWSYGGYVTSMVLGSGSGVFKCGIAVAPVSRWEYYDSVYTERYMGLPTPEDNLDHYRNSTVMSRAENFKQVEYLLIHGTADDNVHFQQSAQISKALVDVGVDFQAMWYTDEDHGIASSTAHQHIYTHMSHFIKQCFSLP

Sequence of Voltage-gated inwardly rectifying potassium channel KCNH2 (Q12809 whole entry): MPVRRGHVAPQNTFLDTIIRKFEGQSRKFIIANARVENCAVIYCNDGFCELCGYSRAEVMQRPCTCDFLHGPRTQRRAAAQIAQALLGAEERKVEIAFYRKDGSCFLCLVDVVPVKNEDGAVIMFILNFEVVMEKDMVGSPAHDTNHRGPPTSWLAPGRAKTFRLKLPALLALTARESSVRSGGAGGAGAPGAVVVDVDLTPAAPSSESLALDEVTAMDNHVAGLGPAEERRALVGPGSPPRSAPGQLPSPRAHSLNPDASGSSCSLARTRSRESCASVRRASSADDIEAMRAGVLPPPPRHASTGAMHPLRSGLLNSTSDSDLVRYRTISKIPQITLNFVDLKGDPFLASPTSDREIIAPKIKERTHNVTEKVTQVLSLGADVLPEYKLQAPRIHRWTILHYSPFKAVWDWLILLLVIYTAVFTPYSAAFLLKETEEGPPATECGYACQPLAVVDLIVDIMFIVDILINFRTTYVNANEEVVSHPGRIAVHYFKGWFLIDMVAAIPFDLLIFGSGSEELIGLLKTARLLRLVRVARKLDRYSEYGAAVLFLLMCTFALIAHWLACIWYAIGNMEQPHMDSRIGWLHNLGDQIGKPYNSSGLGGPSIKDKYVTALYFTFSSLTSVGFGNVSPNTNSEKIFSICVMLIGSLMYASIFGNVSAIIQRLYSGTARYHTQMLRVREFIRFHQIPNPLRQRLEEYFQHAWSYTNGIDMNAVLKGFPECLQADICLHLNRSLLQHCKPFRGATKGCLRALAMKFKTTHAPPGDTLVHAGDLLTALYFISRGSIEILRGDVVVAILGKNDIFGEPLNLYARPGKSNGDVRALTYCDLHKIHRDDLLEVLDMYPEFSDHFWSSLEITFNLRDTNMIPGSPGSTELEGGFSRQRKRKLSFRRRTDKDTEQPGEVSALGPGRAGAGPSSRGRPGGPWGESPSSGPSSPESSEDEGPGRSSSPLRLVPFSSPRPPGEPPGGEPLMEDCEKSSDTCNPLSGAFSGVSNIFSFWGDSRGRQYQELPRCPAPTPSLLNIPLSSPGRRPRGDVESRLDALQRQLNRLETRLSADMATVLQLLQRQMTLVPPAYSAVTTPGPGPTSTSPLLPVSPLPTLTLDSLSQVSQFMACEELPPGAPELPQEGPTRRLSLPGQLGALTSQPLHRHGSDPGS

Compound | Activity [2] | IC50 [3] | IC50 [16] | other results
Cc1nccnc1C(=O)N1CCC([C@H](N)Cc2cc(F)c(F)cc2F)CC1 | 12 h | > 30 µM |  | IC50 [1]: 55 µM
Cc1ncc(C)c(C(=O)N2CCC([C@H](N)Cc3cc(F)c(F)cc3F)CC2)n1 | 8 h | > 30 µM |  | IC50 [1]: 85 µM
Cc1cc2ncc(C(=O)N3CCC([C@H](N)Cc4cc(F)c(F)cc4F)CC3)c(C)n2n1 | >20 h | 16.8 µM |  | Vd [4]: 2.2 L/kg; half-life [5]: 3.71 h; bioavailability [6]: 52%; half-life [7]: 3.5 h; half-life [8]: 5.09 h; Vd [9]: 2.2 L/kg; clearance [10]: 12.9 mL/min/kg; clearance [11]: 18 mL/min/kg; Vd [12]: 1 L/kg; bioavailability [13]: 70%; bioavailability [14]: 70%; clearance [15]: 3.4 mL/min/kg
Fc1cc(F)c(C[C@@H]2CCCCN2)cc1F |  |  | > 30 µM | 
N[C@H](Cc1cc(F)c(F)cc1F)C1CCN(C(=O)c2cc3ccccc3cn2)CC1 |  | 10.2 µM |  | 
Nc1nccnc1C(=O)N1CCC([C@H](N)Cc2cc(F)c(F)cc2F)CC1 |  | 9.11 µM |  | 
N[C@H](Cc1cc(F)c(F)cc1F)CC1CCCCC1 |  |  | > 30 µM | 
NCCc1cc(F)c(F)cc1F |  |  | > 30 µM | 
N[C@H](Cc1cc(F)c(F)cc1F)C1CCN(C(=O)c2ccc(F)cc2F)CC1 |  | 11.1 µM |  | 
N[C@H](Cc1cc(F)c(F)cc1F)C1CCN(C(=O)c2cnc3ncccn23)CC1 | >24 h | 10.8 µM |  | 
